Experiments:
[1] = molecular target: Amyloid-beta precursor protein (Homo sapiens) (UniProt P05067); assay: Inhibition of amyloid beta-40 aggregation (unknown origin) assessed as beta-sheet at 900 uM after 72 hrs by CD spectra analysis (reference value: 2 to 3%); design: scale not given: the % may be the effect or the level left
Method in brief: (§1)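 Low-molecular-weight Aβ40 was prepared by dissolving the peptide in dilute aqueous NaOH (pH 10.5–12) and diluting in phosphate buffer (pH 7.4). It was sonicated for 60 s and ultracentrifuged at 80,000 rpm for 90 min at 4 °C, and the supernatant was used. Compound and Aβ40 were incubated quiescently at pH 7.4 and 37 °C at molar ratios 1:5, 1:1 and 5:1. Secondary-structure fractions were read from CD spectra after 72 h.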

[2] = molecular target: Amyloid-beta precursor protein (Homo sapiens) (UniProt P05067); assay: Inhibition of amyloid beta-40 aggregation (unknown origin) assessed as beta-turns at 180 uM after 72 hrs by CD spectra analysis (reference value: 0%); design: scale not given: the % may be the effect or the level left; method in brief: as §1
[3] = Neuroprotective activity in C57BL/6 mouse primary cortical neurons assessed as reduction in amyloid beta-40-induced cell death at 240 uM pre-incubated with amyloid beta-40 for 6 hrs and measured after 48 hrs by trypan blue dye exclusion assay; type: functional, Cerebral cortex neuron; design: scale not given: the % may be the effect or the level left
[4] = molecular target: Amyloid-beta precursor protein (Homo sapiens) (UniProt P05067); assay: Inhibition of amyloid beta-40 aggregation (unknown origin) assessed as alpha-helix at 180 uM after 72 hrs by CD spectra analysis (reference value: 11 to 15%); design: scale not given: the % may be the effect or the level left; method in brief: as §1
[5] = molecular target: Amyloid-beta precursor protein (Homo sapiens) (UniProt P05067); assay: Inhibition of amyloid beta-40 aggregation (unknown origin) assessed as unordered at 180 uM after 72 hrs by CD spectra analysis (reference value: 82 to 85%); design: scale not given: the % may be the effect or the level left; method in brief: as §1
[6] = molecular target: Amyloid-beta precursor protein (Homo sapiens) (UniProt P05067); assay: Inhibition of amyloid beta-40 aggregation (unknown origin) assessed as beta-sheet at 36 uM after 72 hrs by CD spectra analysis (reference value: 2 to 3%); design: scale not given: the % may be the effect or the level left; method in brief: as §1
[7] = molecular target: Amyloid-beta precursor protein (Homo sapiens) (UniProt P05067); assay: Inhibition of amyloid beta-40 aggregation (unknown origin) assessed as fibril width at 1800 uM for 7 days at pH 7.4 by transmission electron microscopy (reference value: 12.3 +/- 1.2 nanometer)
[8] = molecular target: Amyloid-beta precursor protein (Homo sapiens) (UniProt P05067); assay: Inhibition of amyloid beta-40 aggregation (unknown origin) assessed as alpha-helix at 900 uM after 72 hrs by CD spectra analysis (reference value: 11 to 15%); design: scale not given: the % may be the effect or the level left; method in brief: as §1
[9] = molecular target: Amyloid-beta precursor protein (Homo sapiens) (UniProt P05067); assay: Inhibition of amyloid beta-40 aggregation (unknown origin) assessed as unordered at 36 uM after 72 hrs by CD spectra analysis (reference value: 82 to 85%); design: scale not given: the % may be the effect or the level left; method in brief: as §1
[10] = molecular target: Amyloid-beta precursor protein (Homo sapiens) (UniProt P05067); assay: Inhibition of amyloid beta-40 aggregation (unknown origin) assessed as beta-sheet at 180 uM after 72 hrs by CD spectra analysis (reference value: 2 to 3%); design: scale not given: the % may be the effect or the level left; method in brief: as §1
[11] = Neuroprotective activity in C57BL/6 mouse primary cortical neurons assessed as reduction in amyloid beta-40-induced cell death at 600 uM pre-incubated with amyloid beta-40 for 6 hrs and measured after 48 hrs by trypan blue dye exclusion assay; type: functional, Cerebral cortex neuron; design: scale not given: the % may be the effect or the level left
[12] = molecular target: Amyloid-beta precursor protein (Homo sapiens) (UniProt P05067); assay: Inhibition of amyloid beta-40 aggregation (unknown origin) assessed as beta-turns at 900 uM after 72 hrs by CD spectra analysis (reference value: 0%); design: scale not given: the % may be the effect or the level left; method in brief: as §1
[13] = molecular target: Amyloid-beta precursor protein (Homo sapiens) (UniProt P05067); assay: Inhibition of amyloid beta-40 aggregation (unknown origin) assessed as beta-turns at 36 uM after 72 hrs by CD spectra analysis (reference value: 0%); design: scale not given: the % may be the effect or the level left; method in brief: as §1
[14] = molecular target: Amyloid-beta precursor protein (Homo sapiens) (UniProt P05067); assay: Inhibition of amyloid beta-40 aggregation (unknown origin) assessed as unordered at 900 uM after 72 hrs by CD spectra analysis (reference value: 82 to 85%); design: scale not given: the % may be the effect or the level left; method in brief: as §1
[15] = Toxicity in C57BL/6 mouse primary cortical neurons assessed as reduction in cell viability at 240 to 600 uM after 48 hrs by trypan blue dye exclusion assay; type: cell-based; conditions: cerebral cortex neuron
[16] = molecular target: Amyloid-beta precursor protein (Homo sapiens) (UniProt P05067); assay: Inhibition of amyloid beta-40 aggregation (unknown origin) assessed as alpha-helix at 36 uM after 72 hrs by CD spectra analysis (reference value: 11 to 15%); design: scale not given: the % may be the effect or the level left; method in brief: as §1
[17] = molecular target: Amyloid-beta precursor protein (Homo sapiens) (UniProt P05067); assay: Inhibition of amyloid beta-40 aggregation (unknown origin) assessed as extension of lag phase of Abeta40 aggregation at 100 uM by ThT fluorescence assay; design: scale not given: the % may be the effect or the level left
Method in brief: (§2)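 Monomer-rich Aβ40 (35 µM, supernatant after NaOH dissolution, sonication and ultracentrifugation) was incubated with 10 nM–100 µM compound in 20 mM phosphate buffer pH 7.4 (I 0.15 M), with 20 µM ThT and 0.007% NaN3, quiescent at 37 °C. Fluorescence (ex 440, em 480 nm) was read every 5 min. Lag time came from an empirical sigmoidal nonlinear-regression fit; mean ± SE of four independent experiments.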

[18] = molecular target: Amyloid-beta precursor protein (Homo sapiens) (UniProt P05067); assay: Inhibition of amyloid beta-40 aggregation (unknown origin) assessed as extension of lag phase of Abeta40 aggregation by ThT fluorescence assay; method in brief: as §2

Amyloid-beta precursor protein (Homo sapiens), sequence (P05067 whole entry): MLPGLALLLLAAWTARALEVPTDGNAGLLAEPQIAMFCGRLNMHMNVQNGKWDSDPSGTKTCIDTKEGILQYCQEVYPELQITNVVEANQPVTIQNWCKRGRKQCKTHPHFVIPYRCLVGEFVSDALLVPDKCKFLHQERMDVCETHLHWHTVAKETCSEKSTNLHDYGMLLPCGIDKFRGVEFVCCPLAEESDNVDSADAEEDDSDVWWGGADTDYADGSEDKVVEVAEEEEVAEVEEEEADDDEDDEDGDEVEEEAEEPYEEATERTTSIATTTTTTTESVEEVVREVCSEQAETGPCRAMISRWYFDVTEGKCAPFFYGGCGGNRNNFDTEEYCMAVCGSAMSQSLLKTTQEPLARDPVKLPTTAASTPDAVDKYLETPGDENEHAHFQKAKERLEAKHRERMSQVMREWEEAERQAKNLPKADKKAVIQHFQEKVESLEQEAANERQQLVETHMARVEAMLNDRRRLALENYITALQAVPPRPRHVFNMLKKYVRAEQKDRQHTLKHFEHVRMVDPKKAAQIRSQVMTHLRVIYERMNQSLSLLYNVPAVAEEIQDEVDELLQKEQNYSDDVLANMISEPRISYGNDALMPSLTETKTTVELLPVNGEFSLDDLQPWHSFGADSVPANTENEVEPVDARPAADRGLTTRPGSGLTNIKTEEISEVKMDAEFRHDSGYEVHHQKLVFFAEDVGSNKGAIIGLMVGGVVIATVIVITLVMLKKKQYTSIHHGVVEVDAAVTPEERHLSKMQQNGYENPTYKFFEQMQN

SMILES | Activity [1] [%] | Activity [2] [%] | Activity [3] [%] | Activity [4] [%] | Activity [5] [%] | Activity [6] [%] | Activity [7] [nm] | Activity [8] [%] | Activity [9] [%] | Activity [10] [%] | Activity [11] [%] | Activity [12] [%] | Activity [13] [%] | Activity [14] [%] | Activity [15] | Activity [16] [%] | Activity [17] [%] | inhibition [18]
OC[C@H]1O[C@H](O[C@H]2O[C@H](CO)[C@@H](O)[C@H](O)[C@H]2O)[C@H](O)[C@@H](O)[C@@H]1O [TREHALOSE] | 36 | 33 | 39 | 26 | 5 | 36 | 11.8 | 18 | 15 | 36 | 55 | 29 | 30 | 17 | Non-toxic | 19 | – | –
OC[C@H]1O[C@@H](O[C@H]2[C@H](O)[C@@H](O)[C@H](n3cc(COCC(COCc4cn([C@@H]5O[C@H](CO)[C@@H](O[C@@H]6O[C@H](CO)[C@H](O)[C@H](O)[C@H]6O)[C@H](O)[C@H]5O)nn4)(COCc4cn([C@@H]5O[C@H](CO)[C@@H](O[C@@H]6O[C@H](CO)[C@H](O)[C@H](O)[C@H]6O)[C@H](O)[C@H]5O)nn4)COCC(COCc4cn([C@@H]5O[C@H](CO)[C@@H](O[C@@H]6O[C@H](CO)[C@H](O)[C@H](O)[C@H]6O)[C@H](O)[C@H]5O)nn4)(COCc4cn([C@@H]5O[C@H](CO)[C@@H](O[C@@H]6O[C@H](CO)[C@H](O)[C@H](O)[C@H]6O)[C@H](O)[C@H]5O)nn4)COCc4cn([C@@H]5O[C@H](CO)[C@@H](O[C@@H]6O[C@H](CO)[C@H](O)[C@H](O)[C@H]6O)[C@H](O)[C@H]5O)nn4)nn3)O[C@@H]2CO)[C@H](O)[C@@H](O)[C@H]1O | – | – | – | – | – | – | – | – | – | – | – | – | – | – | – | – | 28 | Dose-dependent effect
